# From ChEMBL document CHEMBL4024803, “New Steroidal 4-Aminoquinolines Antagonize Botulinum Neurotoxin Serotype A in Mouse Embryonic Stem Cell Derived Motor Neurons in Postintoxication Model” (J Med Chem, 2018)
# Columns and labels:
# [1] = molecular target: Botulinum neurotoxin type A (Clostridium botulinum) (UniProt P0DPI0); assay: Inhibition of Clostridium botulinum BoNT/A holotoxin-mediated SNAP-25 cleavage in mouse HBG3 cell-derived motor neurons assessed as full length of SNAP-25 at 10 uM preincubated for 30 mins followed by intoxication measured after 4 hrs by Western blot method relative to control; design: scale not given: the % may be the effect or the level left
# [2] = molecular target: Botulinum neurotoxin type A (Clostridium botulinum) (UniProt P0DPI0); assay: Inhibition of Clostridium botulinum BoNT/A holotoxin-mediated SNAP-25 cleavage in mouse HBG3 cell-derived motor neurons assessed as full length of SNAP-25 at 20 uM preincubated for 30 mins followed by intoxication measured after 4 hrs by Western blot method relative to control; design: scale not given: the % may be the effect or the level left
# [3] = Solubility of the compound at pH 7.4 by light scattering-based laser nephelometric method; format: physicochemical; details: buffer
# How it was run: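 Solubility measured by laser nephelometry (light scattering), pH 7.4, n=3.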
# Mus musculus [4] = assay: Time at which drug concentration stays above 3 uM in mouse at 400 mg/kg, po by UPLC-MS/MS method; format: ADME, organism-based; details: in vivo
# How it was run: (§1)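 Single oral dose in DMSO suspended in 0.5% hydroxyethylcellulose–0.1% Tween 80, given to 7 (400 mg/kg) or 6 (600 mg/kg) mice. Serum came from cardiac puncture under chloroform, one mouse per time point, 15–120 min. Acetonitrile-precipitated serum was analysed by UPLC-MS/MS against calibration in blank human serum.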
# [5] = Drug uptake in mouse serum at 400 mg/kg, po measured at 22 mins by UPLC-MS/MS method; format: ADME, organism-based; details: read-out: Drug uptake
# How it was run: (§2)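 Single oral dose (400 mg/kg, 7 mice; 600 mg/kg, 6 mice), dissolved in DMSO and suspended in 0.5% hydroxyethylcellulose–0.1% Tween 80. Blood taken by cardiac puncture under chloroform, one mouse per time point, 15–120 min. Serum proteins precipitated with 2 volumes acetonitrile; analysed by UPLC-MS/MS against blank human serum calibration. Half-life read from the concentration–time curve.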
# Liver [6] = assay: Half life in mouse liver microsomes; format: ADME, microsome
# How it was run: (§3)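 Substrate-depletion assay: compound incubated with human or mouse liver microsomes for 1 h at 37°C. Half-life and intrinsic clearance derived from compound loss.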
# [7] = Drug uptake in mouse serum at 400 mg/kg, po measured at 30 mins by UPLC-MS/MS method; format: ADME, organism-based; details: read-out: Drug uptake; how it was run: as §2
# [8] = Drug uptake in mouse serum at 600 mg/kg, po measured at 120 mins by UPLC-MS/MS method; format: ADME, organism-based; details: read-out: Drug uptake; how it was run: as §2
# Serum [9] = assay: Drug uptake in mouse serum at 400 mg/kg, po measured at 120 mins by UPLC-MS/MS method; format: ADME, organism-based; details: in vivo, 2 h, BLD = below limit of detection; how it was run: as §2
# [10] = Solubility of the compound by spectrofluorimetric detection-based shake-flask method; format: physicochemical
# Liver [11] = assay: Intrinsic clearance in mouse liver microsomes after 1 hr; format: ADME, microsome; how it was run: as §3
# Mus musculus [12] = assay: Half life in mouse at 400 mg/kg, po by UPLC-MS/MS method; format: ADME, organism-based; details: in vivo; how it was run: as §2
# Mus musculus [13] = assay: Toxicity in mouse assessed as effect on appearance at 400 to 600 mg/kg, po administered as single dose measured 2 times a day for 30 days; format: organism-based; details: in vivo, 720 h
# How it was run: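 Two groups of 5 healthy mice each received one oral dose, 400 or 600 mg/kg. Survival, appearance and behaviour were followed for 30 days. Non-toxic was defined as all 5 surviving with normal appearance and behaviour.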
# [14] = molecular target: Botulinum neurotoxin type A (Clostridium botulinum) (UniProt P0DPI0); assay: (§4) Inhibition of Clostridium botulinum BoNT/A light chain using P39 as substrate preincubated for 10 mins followed by substrate addition measured after 10 mins by HPLC method
# [15] = molecular target: T1, Botulinum neurotoxin type A (Clostridium botulinum, UniProt P0DPI0); assay: as §4
# [16] = Protein binding in mouse plasma at 600 mg/kg, po by ultra-centrifugation method; format: ADME, organism-based; details: read-out: PPB
# [17] = molecular target: Botulinum neurotoxin type A (Clostridium botulinum) (UniProt P0DPI0); assay: Inhibition of Clostridium botulinum BoNT/A holotoxin-mediated SNAP-25 cleavage in mouse HBG3 cell-derived motor neurons assessed as full length of SNAP-25 at 20 uM treated at 30 mins post intoxication by Western blot method relative to control; design: scale not given: the % may be the effect or the level left
# Plasma [18] = assay: Metabolic stability in human plasma assessed as compound remaining after 1 hr; format: ADME, cell-free
# How it was run: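 Compound incubated in human plasma for 1 h at 37°C; percent remaining determined.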
# Plasma [19] = assay: Protein binding in human plasma after 4 hrs by equilibrium dialysis method; format: ADME, cell-free
# How it was run: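 Equilibrium dialysis against buffer, 4 h at 37°C with shaking. After incubation both chambers were matrix-matched and protein-precipitated with cold acetonitrile/water/formic acid containing internal standard. Supernatants were analysed by LC-MS/MS. % free = buffer-chamber / plasma-chamber concentration × 100.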
# [20] = molecular target: T1, Botulinum neurotoxin type A
# Mus musculus [21] = assay: Tmax in mouse at 600 mg/kg, po by UPLC-MS/MS method; format: ADME, organism-based; details: in vivo; how it was run: as §1
# Mus musculus [22] = assay: Half life in mouse at 600 mg/kg, po by UPLC-MS/MS method; format: ADME, organism-based; details: in vivo; how it was run: as §2
# Mus musculus [23] = assay: Tmax in mouse at 400 mg/kg, po by UPLC-MS/MS method; format: ADME, organism-based; details: in vivo; how it was run: as §1
# [24] = molecular target: Botulinum neurotoxin type A (Clostridium botulinum) (UniProt P0DPI0); assay: Inhibition of Clostridium botulinum BoNT/A holotoxin-mediated SNAP-25 cleavage in mouse HBG3 cell-derived motor neurons assessed as full length of SNAP-25 at 20 uM treated at 60 mins post intoxication by Western blot method relative to control; design: scale not given: the % may be the effect or the level left
# Cytochrome P450 3A4 [25] = molecular target: T2, Cytochrome P450 3A4 (Homo sapiens, UniProt P08684); assay: Inhibition of CYP3A4 (unknown origin) using DBF as substrate; format: ADME
# How it was run: (§5)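 Active CYP450 enzyme incubated at 37°C for a set time with a fluorogenic probe substrate (BQ, DBF or BFC for CYP3A4; CEC for CYP2C19; AMMC for CYP2D6). IC50 derived from net fluorescent signal.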
# Serum [26] = assay: Drug uptake in mouse serum at 400 mg/kg, po measured at 90 mins by UPLC-MS/MS method; format: ADME, organism-based; details: in vivo, 1.5 h, BLD = below limit of detection; how it was run: as §2
# [27] = Drug uptake in mouse serum at 600 mg/kg, po measured at 60 mins by UPLC-MS/MS method; format: ADME, organism-based; details: read-out: Drug uptake; how it was run: as §2
# Mus musculus [28] = assay: Toxicity in mouse assessed as effect on survival at 160 mg/kg, po administered for 3 days measured after 30 days; format: organism-based; details: in vivo, 720 h
# How it was run: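 Groups of five healthy mice were dosed per os for three consecutive days, suspended in 0.5% hydroxyethylcellulose–0.1% Tween 80. Behaviour and appearance were monitored twice daily for 30 days, with survival assessed at 30 days. Non-toxic was defined as all 5 surviving with normal appearance and behaviour.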
# Cytochrome P450 3A4 [29] = molecular target: T2, Cytochrome P450 3A4; assay: Inhibition of CYP3A4 (unknown origin) using BFC as substrate; format: ADME; how it was run: as §5
# Mus musculus [30] = assay: Cmax in mouse at 600 mg/kg, po by UPLC-MS/MS method; format: ADME, organism-based; design: dose 600 mg/kg, route oral; details: in vivo; how it was run: as §2
# [31] = Drug uptake in mouse serum at 400 mg/kg, po measured at 45 mins by UPLC-MS/MS method; format: ADME, organism-based; details: read-out: Drug uptake; how it was run: as §2
# Mus musculus [32] = assay: Drug metabolism in mouse assessed as monoacetylated metabolite formation at 400 to 600 mg/kg, po by UPLC-MS/MS method; format: ADME, organism-based; details: in vivo
# Mus musculus [33] = assay: Drug metabolism in mouse assessed as M+32 metabolite formation at 400 to 600 mg/kg, po by UPLC-MS/MS method; format: ADME, organism-based; details: in vivo
# Cytochrome P450 3A4 [34] = molecular target: T2, Cytochrome P450 3A4; assay: Inhibition of CYP3A4 (unknown origin) using BQ as substrate; format: ADME; how it was run: as §5
# T2 sequence (P08684 whole entry): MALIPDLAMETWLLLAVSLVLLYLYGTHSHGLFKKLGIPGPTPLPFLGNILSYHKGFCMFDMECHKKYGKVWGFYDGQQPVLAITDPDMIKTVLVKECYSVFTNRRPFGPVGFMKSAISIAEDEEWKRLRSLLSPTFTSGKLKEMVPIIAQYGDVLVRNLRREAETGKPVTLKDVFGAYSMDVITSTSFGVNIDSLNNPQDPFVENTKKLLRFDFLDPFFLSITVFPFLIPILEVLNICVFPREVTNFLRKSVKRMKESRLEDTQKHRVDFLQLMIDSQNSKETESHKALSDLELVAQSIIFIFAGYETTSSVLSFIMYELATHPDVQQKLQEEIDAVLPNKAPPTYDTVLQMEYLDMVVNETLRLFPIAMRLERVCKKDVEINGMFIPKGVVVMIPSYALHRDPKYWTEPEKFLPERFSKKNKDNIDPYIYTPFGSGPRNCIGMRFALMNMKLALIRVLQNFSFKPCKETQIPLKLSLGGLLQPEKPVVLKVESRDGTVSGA
smiles,measurement,setting,value
CC(=O)O[C@H]1C[C@H]2[C@@H]([C@H](OC(C)=O)C[C@@H]3C[C@H](N)CC[C@@]32C)[C@@H]2CC[C@H]([C@H](C)CCCNCCCCNc3ccnc4cc(Cl)ccc34)[C@@]12C,Activity,[1],72%
same,Activity,[2],88%
same,solubility kinetic,[3],> 50 µg/mL
same,Time,Mus musculus [4],> 45 min
same,concentration at 22 min,[5],7.8 µM
same,t1/2,Liver [6],> 60 min
same,concentration at 0.5 h,[7],4 µM
same,concentration at 2 h,[8],2.4 µM
same,Drug uptake,Serum [9],Bld
same,solubility thermodynamic,[10],640 µg/mL
same,CLH,Liver [11],< 23 µL/min/mg
same,t1/2,Mus musculus [12],43 min
same,Activity,Mus musculus [13],Non-Toxic
same,inhibition,[14],Dose-dependent effect
same,IC50,[15],4500 nM
same,fraction unbound,[16],< 0.01
same,Activity,[17],64%
same,Stability,Plasma [18],> 85%
same,PPB,Plasma [19],> 99%
same,IC50,[20],8000 nM
same,Tmax,Mus musculus [21],15 min
same,t1/2,Mus musculus [22],23 min
same,Tmax,Mus musculus [23],22 min
same,Activity,[24],45%
same,IC50,Cytochrome P450 3A4 [25],1200 nM
same,Drug uptake,Serum [26],Bld
same,concentration at 1 h,[27],2.5 µM
same,Activity,Mus musculus [28],Non-Toxic
same,IC50,Cytochrome P450 3A4 [29],1400 nM
same,Cmax,Mus musculus [30],11.9 µM
same,concentration at 0.75 h,[31],3.3 µM
same,Drug metabolism,Mus musculus [32],Metabolite_Notdetected
same,Drug metabolism,Mus musculus [33],Metabolite_Notdetected
same,IC50,Cytochrome P450 3A4 [34],1100 nM
